From ChEMBL document CHEMBL1152259, “Synthesis of new sulfonate and phosphonate derivatives for cation-independent mannose 6-phosphate receptor targeting” (Bioorg Med Chem Lett, 2008)

Experiments:
[1] = Cytotoxicity against human fibroblast up to 100 uM after 4 days by MTT assay; type: cell-based; details: 96 h
Summary of the method: (§1)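 Human fibroblasts, MCF7 and MDA-MB-231 cells exposed in culture medium for 4 days to increasing concentrations up to 100 µM, with untreated controls. Proliferation read by MTT assay. Triplicates from one experiment, confirmed in two further experiments.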

Serum = experiment: Stability in human serum after 2 days; type: ADME, cell-free; details: 48 h
Summary of the method: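 Analogs incubated 2 days at 37 °C with 75% human serum or without serum. Residual capacity to inhibit biotinylated CI-M6PR binding to plate-adsorbed pentamannose 6-phosphate was then assayed. Result expressed relative to day-0 controls with or without serum, set as 100%. Mean ± standard deviations of triplicates, confirmed in two further experiments.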

[2] = target: Insulin-like growth factor 2 receptor ([…], cation-independent mannose-6-phosphate receptor, CI-MPR; hIGF-IIR) (Homo sapiens, UniProt P11717); experiment: Binding affinity to CI-M6PR
Chain of UniProt P11717 (P11717 whole entry, looked up): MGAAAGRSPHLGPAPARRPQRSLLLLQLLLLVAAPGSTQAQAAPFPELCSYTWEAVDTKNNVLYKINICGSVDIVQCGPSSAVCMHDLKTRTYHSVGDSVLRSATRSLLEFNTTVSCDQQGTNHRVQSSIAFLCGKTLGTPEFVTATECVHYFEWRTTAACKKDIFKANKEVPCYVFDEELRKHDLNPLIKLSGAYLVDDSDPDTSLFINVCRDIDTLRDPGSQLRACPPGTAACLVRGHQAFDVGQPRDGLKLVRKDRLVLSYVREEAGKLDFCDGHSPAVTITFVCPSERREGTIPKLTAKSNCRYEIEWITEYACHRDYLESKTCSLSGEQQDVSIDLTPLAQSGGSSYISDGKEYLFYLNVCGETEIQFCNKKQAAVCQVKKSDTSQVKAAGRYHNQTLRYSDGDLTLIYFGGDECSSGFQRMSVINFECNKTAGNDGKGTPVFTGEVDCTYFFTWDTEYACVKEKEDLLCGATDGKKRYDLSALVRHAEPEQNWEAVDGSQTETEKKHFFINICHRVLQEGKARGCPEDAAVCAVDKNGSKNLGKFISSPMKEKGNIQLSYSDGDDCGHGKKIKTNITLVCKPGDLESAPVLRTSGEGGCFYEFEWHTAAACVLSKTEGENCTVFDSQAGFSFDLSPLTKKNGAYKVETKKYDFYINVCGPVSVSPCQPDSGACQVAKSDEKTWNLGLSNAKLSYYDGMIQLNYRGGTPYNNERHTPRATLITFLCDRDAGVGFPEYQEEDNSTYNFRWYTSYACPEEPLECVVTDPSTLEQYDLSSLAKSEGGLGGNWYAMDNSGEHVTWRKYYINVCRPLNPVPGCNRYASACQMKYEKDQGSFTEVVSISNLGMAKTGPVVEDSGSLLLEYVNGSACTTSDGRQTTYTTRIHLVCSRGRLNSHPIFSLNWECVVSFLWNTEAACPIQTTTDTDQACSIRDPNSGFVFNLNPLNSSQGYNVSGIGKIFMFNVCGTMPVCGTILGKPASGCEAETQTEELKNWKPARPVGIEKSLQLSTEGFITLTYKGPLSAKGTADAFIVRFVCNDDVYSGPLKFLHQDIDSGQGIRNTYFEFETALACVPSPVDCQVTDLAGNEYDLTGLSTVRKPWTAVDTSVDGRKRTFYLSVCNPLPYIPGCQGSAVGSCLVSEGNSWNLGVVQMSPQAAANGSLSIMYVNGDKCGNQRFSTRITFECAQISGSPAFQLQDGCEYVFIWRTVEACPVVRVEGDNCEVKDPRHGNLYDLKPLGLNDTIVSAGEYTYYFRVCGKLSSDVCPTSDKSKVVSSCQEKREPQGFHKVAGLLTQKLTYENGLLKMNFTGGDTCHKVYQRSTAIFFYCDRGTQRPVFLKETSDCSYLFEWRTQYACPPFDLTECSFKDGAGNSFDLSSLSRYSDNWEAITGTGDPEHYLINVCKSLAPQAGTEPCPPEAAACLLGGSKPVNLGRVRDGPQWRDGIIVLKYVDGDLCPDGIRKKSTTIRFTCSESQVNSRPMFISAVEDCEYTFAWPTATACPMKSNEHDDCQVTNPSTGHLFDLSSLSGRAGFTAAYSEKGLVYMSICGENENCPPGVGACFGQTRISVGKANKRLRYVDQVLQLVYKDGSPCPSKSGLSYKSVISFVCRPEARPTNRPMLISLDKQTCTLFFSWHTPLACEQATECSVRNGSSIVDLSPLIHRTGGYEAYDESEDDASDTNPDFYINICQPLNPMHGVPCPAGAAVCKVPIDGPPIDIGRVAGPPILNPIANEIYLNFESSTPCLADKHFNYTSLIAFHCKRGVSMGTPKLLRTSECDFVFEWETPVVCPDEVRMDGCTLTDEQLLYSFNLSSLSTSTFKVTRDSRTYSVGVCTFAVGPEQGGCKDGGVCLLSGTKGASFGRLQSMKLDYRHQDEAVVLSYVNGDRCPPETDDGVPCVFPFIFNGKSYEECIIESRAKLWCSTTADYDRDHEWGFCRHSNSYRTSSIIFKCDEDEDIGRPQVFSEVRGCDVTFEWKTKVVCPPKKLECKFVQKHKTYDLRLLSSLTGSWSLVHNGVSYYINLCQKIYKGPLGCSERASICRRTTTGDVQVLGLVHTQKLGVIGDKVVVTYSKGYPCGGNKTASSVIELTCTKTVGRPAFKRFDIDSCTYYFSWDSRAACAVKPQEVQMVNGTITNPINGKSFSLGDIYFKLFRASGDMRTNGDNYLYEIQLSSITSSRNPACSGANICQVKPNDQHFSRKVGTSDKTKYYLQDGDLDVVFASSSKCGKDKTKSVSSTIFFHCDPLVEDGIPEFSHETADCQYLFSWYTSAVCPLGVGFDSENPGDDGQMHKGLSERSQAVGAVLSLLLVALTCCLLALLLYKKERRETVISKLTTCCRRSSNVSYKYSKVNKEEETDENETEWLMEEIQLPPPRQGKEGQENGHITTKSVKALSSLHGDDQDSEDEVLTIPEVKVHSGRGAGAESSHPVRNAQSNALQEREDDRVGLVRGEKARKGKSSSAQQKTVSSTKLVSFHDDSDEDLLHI
Summary of the method: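 Competitive displacement ELISA: biotinylated CI-M6PR bound to pentamannose 6-phosphate adsorbed on microtiter wells, challenged with increasing analog concentrations. Remaining bound receptor detected with streptavidin/peroxidase and o-phenylenediamine substrate by optical density. IC50 taken from dose-inhibition curves. Mean of triplicates from one experiment, confirmed in two further experiments.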

MCF7 = experiment: Cytotoxicity against human MCF7 cells up to 100 uM by MTT assay; type: cell-based; summary of the method: as §1
MDA-MB-231 = experiment: Cytotoxicity against human MDA-MB-231 cells up to 100 uM by MTT assay; type: cell-based; summary of the method: as §1

| Stability (Serum) | IC50 [2] [µM] | Structure (SMILES) | Activity [1] | Activity (MCF7) | Activity (MDA-MB-231) |
| --- | --- | --- | --- | --- | --- |
| Stable | 150 | CO[C@H]1O[C@H](CCS(=O)(=O)[O-])[C@@H](O)[C@H](O)[C@@H]1O.[Na+] | Not Active | Not Active | Not Active |
| Stable | 71 | CO[C@H]1O[C@H](/C=C/S(=O)(=O)[O-])[C@@H](O)[C@H](O)[C@@H]1O.[Na+] | Not Active | Not Active | Not Active |
| – | 23 | O=P(O)(O)OC[C@H]1OC(O)[C@@H](O)[C@@H](O)[C@@H]1O (stereo partly specified) | – | – | – |

| Structure (SMILES) | Stability (Serum) | IC50 [2] [µM] | Activity [1] | Activity (MCF7) | Activity (MDA-MB-231) |
| --- | --- | --- | --- | --- | --- |
| CO[C@H]1O[C@H](/C=C/P(=O)([O-])[O-])[C@@H](O)[C@H](O)[C@@H]1O.[Na+].[Na+] | Stable | 22 | Not Active | Not Active | Not Active |
